Measurements of several laboratories.
Each line is one published result; the experiments were not run side by side.
Target: Ribosomal protein S6 kinase beta-1 (RPS6KB1, Homo sapiens, UniProt P23443)
Observed: enzyme activity
Action: inhibitor

CC(C)(C)c1nc(-c2cccc(NS(=O)(=O)c3c(F)cccc3F)c2F)c(-c2ccnc(N)n2)s1  remaining activity (radiometric; 1 µM): 75%
Cc1sc(C(=O)NC2COC2)cc1-n1cc(NC(=O)Nc2c(F)cccc2Cl)cn1  remaining activity (10 µM): 92.1%
FC(F)c1nc2ccccc2n1-c1nc(N2CCOCC2)nc(N2CCOCC2)n1  remaining activity (10 µM): 98%
CCCOc1ccc(OC)c(F)c1C(=O)c1ccc(C(=O)N[C@@H]2CNC[C@H]2NC(=O)c2ccc3[nH]ncc3c2)cc1  remaining activity (10 µM): 2%
O=C(Nc1cnn(-c2csc(C(=O)NC3COC3)c2)c1)Nc1c(F)cccc1Cl  remaining activity (5 µM): 97.7%
COc1cc(Nc2cnc(C#N)c(O[C@H](C)CN(C)C)n2)ncc1-c1cnn(C)c1  remaining activity (radiometric; 10 µM): 85%
Nc1nc(Nc2ccccc2)sc1C(=O)c1c(F)cccc1F  remaining activity (10 µM): 57%
Cc1ccc(C(=O)Nc2ccc(CN3CCN(C)CC3)c(C(F)(F)F)c2)cc1C#Cc1cnc2cccnn12  remaining activity (23.5 nM): 68%
CCN(CC)CCNC(=O)c1c(C)[nH]c(/C=C2\C(=O)Nc3ccc(F)cc32)c1C  remaining activity (0.1 µM): 79%
O=S(=O)(Nc1cc(Sc2ncn[nH]2)c(O)c2ccccc12)c1ccc(-c2ccccc2)cc1  remaining activity (1 µM): ≥ 75%
Cc1[nH]c(/C=C2\C(=O)Nc3ccc(F)cc32)c(C)c1C(=O)N[C@H]1CCN(C(=O)N(C)C)C1  remaining activity (0.1 µM): 84%
CCN(CC)c1ccc(C2=NNC(=O)CC2C)cc1[N+](=O)[O-] (stereo not drawn)  remaining activity (10 µM): 109%
